Calls of active or inactive are those of the source. The rule behind the calls is not given here.
What was measured:
[1] = Cytotoxicity against human SH-SY5Y cells after 48 hrs by MTT assay; format: cell-based
Procedure, shortened: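 SH-SY5Y cells grown in DMEM with 10% FBS, 1 mM glutamine, penicillin/streptomycin, 5% CO2, 37 °C; seeded 10,000 cells/well, treated after 24 h with 0-100 µM for 48 h; MTT (5 mg/mL stock) added for 4 h, formazan dissolved in DMSO, absorbance at 570 nm.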

[2] = Inhibition of potato 5-LOX using linoleic acid as substrate assessed as hydroperoxides production after 5 mins by enzyme immuno assay; parameters: species or system Solanum tuberosum
[3] = molecular target: T1, Amyloid-beta precursor protein (Homo sapiens, UniProt P05067); test: Inhibition of amyloid beta (1-42) self-mediated aggregation (unknown origin) after 5 days by thioflavin T fluorescence method
T1 sequence (P05067 whole entry): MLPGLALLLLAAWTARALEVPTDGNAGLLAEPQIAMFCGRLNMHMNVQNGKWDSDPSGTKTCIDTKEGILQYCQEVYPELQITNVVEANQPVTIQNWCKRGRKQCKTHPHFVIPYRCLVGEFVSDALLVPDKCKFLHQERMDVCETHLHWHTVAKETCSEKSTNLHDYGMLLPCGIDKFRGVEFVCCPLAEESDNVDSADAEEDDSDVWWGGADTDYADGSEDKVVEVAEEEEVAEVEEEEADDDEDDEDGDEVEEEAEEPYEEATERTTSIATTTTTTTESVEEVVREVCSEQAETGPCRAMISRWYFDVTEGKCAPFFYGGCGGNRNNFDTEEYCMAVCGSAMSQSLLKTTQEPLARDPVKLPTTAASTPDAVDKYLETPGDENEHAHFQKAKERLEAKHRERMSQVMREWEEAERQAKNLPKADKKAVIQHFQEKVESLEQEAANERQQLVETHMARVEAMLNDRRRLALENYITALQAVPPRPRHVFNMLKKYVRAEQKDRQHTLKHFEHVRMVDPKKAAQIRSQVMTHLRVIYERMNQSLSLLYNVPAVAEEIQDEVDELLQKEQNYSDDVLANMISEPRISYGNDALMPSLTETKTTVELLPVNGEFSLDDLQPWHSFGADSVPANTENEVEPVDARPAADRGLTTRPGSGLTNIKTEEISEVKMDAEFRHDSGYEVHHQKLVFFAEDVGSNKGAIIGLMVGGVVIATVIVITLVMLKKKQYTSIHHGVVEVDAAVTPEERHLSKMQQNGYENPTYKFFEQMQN

[4] = molecular target: T1, Amyloid-beta precursor protein; test: Inhibition of amyloid beta (1 to 42) fibrilation (unknown origin) assessed as reduction in […] structure formation at 10 uM after 2 days by CD spectroscopy assay
Procedure, shortened: (§1)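 20 µM Aβ(1-42) incubated with or without 10 µM compound in 50 mM sodium phosphate pH 7.4 at 37 °C for 2 days; CD spectra recorded at 25 °C, 190-260 nm, 1 mm quartz cell, 0.5 nm bandwidth, 10 nm/min; background and compound spectra subtracted.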

[5] = molecular target: T1, Amyloid-beta precursor protein; test: Inhibition of amyloid beta (1 to 42) fibrilation (unknown origin) assessed as reduction in beta-sheet structure formation at 10 uM after 2 days by CD spectroscopy assay; procedure, shortened: as §1
[6] = molecular target: T1, Amyloid-beta precursor protein; test: Inhibition of amyloid beta (1 to 42) fibrilation (unknown origin) at 20 uM after 4 days by transmission electron microscopic analysis
Procedure, shortened: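 Aβ(1-42) at 40 µM final in 50 mM phosphate pH 7.4 incubated at 37 °C for 4 days with or without 20 µM compound; samples applied to carbon-coated grids, water-washed, negatively stained 1 min with 2% uranyl acetate, examined by transmission electron microscopy.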

IC50 [2]	IC50 [3]	inhibition [4]	inhibition [5]	inhibition [6]	SMILES	IC50 [1]
12.9 µM	19.9 µM	–	–	–	CCCNC(=O)c1ccc(/C=C/C(=O)c2ccc(OC)cc2O)cc1	> 100 µM
9.7 µM	19.1 µM	–	–	–	CCOCCOc1ccc(/C=C/C(=O)c2ccc(OC)cc2O)cc1	> 100 µM
6.8 µM	5.9 µM	–	–	–	COc1ccc(C(=O)/C=C/c2ccc(C(=O)N3CCCCC3)cc2)c(O)c1	> 100 µM
30.3 µM	18.5 µM	–	–	–	COc1ccc(C(=O)/C=C/c2ccc(C(=O)O)cc2)c(O)c1	> 100 µM
24.9 µM	7.3 µM	–	–	–	COc1ccc(C(=O)/C=C/c2ccc(C(=O)Nc3ccccc3OC)cc2)c(O)c1	> 100 µM
7.9 µM	2.2 µM	–	–	–	COc1ccc(C(=O)/C=C/c2ccc(C(=O)N3CCN(C)CC3)cc2)c(O)c1	> 100 µM
13 µM	10.9 µM	–	–	–	COc1ccc(C(=O)/C=C/c2ccc(OCCCOc3ccccc3)c(OC)c2)c(O)c1	> 100 µM
15.7 µM	15.9 µM	–	–	–	CCCCCCCCCCCCNC(=O)c1ccc(/C=C/C(=O)c2ccc(OC)cc2O)cc1	> 100 µM
10.3 µM	9.7 µM	–	–	–	COc1ccc(C(=O)/C=C/c2cc(OC)c(OC)c(OC)c2)c(O)c1	> 100 µM
16.8 µM	10.5 µM	–	–	–	CCOCCOc1cccc(/C=C/C(=O)c2ccc(OC)cc2O)c1	> 100 µM
10.2 µM	7.8 µM	–	–	–	COc1ccc(C(=O)/C=C/c2ccc(OCc3ccccc3)cc2)c(O)c1	> 100 µM
14.2 µM	19.1 µM	–	–	–	COc1ccc(C(=O)/C=C/c2ccc(C(=O)NCCc3ccccc3)cc2)c(O)c1	> 100 µM
20.4 µM	20.1 µM	–	–	–	COc1ccc(C(=O)/C=C/c2ccc(C(=O)N(C)c3ccccc3)cc2)c(O)c1	> 100 µM
6.1 µM	3.2 µM	inactive	Active	Active	COc1ccc(C(=O)/C=C/c2ccc(C(=O)N3CCOCC3)cc2)c(O)c1	> 100 µM
22.1 µM	17.8 µM	–	–	–	COc1ccc(C(=O)/C=C/c2ccc(C(=O)NC(C)C)cc2)c(O)c1	> 100 µM
15.9 µM	8.4 µM	–	–	–	COc1ccc(/C=C/C(=O)c2ccc(OC)cc2O)cc1	> 100 µM
35.8 µM	23.8 µM	–	–	–	COC(=O)c1ccc(/C=C/C(=O)c2ccc(OC)cc2O)cc1	> 100 µM
12.4 µM	–	–	–	–	CC(Cc1ccc(O)c(O)c1)C(C)Cc1ccc(O)c(O)c1 (stereo unspecified) [NORDIHYDROGUAIARETIC ACID]	–
11.6 µM	12.5 µM	–	–	–	COc1ccc(C(=O)/C=C/c2cc(Br)c(OCc3ccccc3)c(OC)c2)c(O)c1	> 100 µM
10.5 µM	14.6 µM	–	–	–	COc1ccc(C(=O)/C=C/c2ccc(C(=O)N3CCCC3)cc2)c(O)c1	> 100 µM
12.4 µM	5.8 µM	–	–	–	CCOCCCOc1ccc(/C=C/C(=O)c2ccc(OC)cc2O)cc1OC	> 100 µM
18 µM	18.9 µM	–	–	–	COc1ccc(C(=O)/C=C/c2ccc(C(=O)NCc3ccccc3)cc2)c(O)c1	> 100 µM
18.6 µM	19.7 µM	–	–	–	O=C(/C=C/c1ccc(O)cc1)c1ccc(O)cc1O [ISOLIQUIRITIGENIN]	–
14.1 µM	10.2 µM	–	–	–	COc1ccc(C(=O)/C=C/c2cc(OC)c(OC)cc2OC)c(O)c1	> 100 µM
16.3 µM	8.3 µM	–	–	–	COc1ccc(C(=O)/C=C/c2ccc(C(=O)Nc3ccc(C)cc3C)cc2)c(O)c1	> 100 µM
11.4 µM	13.3 µM	–	–	–	COc1ccc(C(=O)/C=C/c2ccc(C(=O)Nc3cc([N+](=O)[O-])ccc3O)cc2)c(O)c1	> 100 µM
16.5 µM	10.1 µM	–	–	–	COc1ccc(C(=O)/C=C/c2ccc(C(=O)Nc3ccccc3O)cc2)c(O)c1	> 100 µM
